The first experiment relates to CEM-SS. Briefly: Cytotoxicity against human T cell line CEM-SS. In kind it is functional.
Conditions: not given; call rule not given here
The essentials:
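Uninfected CEM-SS cells were exposed to serial compound dilutions on the same plate as the antiviral test, at 37 °C with 5% CO2 for 6 days. Viability was measured by XTT (0.2 mg/mL, 4 h) absorbance at 450 nm.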
T1 sequence (Q7ZJM1 whole entry): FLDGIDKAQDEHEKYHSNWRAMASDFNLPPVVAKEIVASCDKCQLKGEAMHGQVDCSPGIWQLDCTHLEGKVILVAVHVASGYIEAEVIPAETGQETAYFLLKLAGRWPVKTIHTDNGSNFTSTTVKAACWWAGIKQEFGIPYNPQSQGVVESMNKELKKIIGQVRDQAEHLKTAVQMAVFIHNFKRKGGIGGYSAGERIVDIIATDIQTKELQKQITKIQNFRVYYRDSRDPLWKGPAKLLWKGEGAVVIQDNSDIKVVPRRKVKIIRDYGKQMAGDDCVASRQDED
For orientation: CC50 means the concentration giving 50% cytotoxicity. Regarding `COc1cc(/C=N/NC2=NC(=O)C(CC(=O)Nc3ccc(Cl)c(Cl)c3)S2)ccc1O` (configuration not stated), the 50% cytotoxic concentration (CC50) entry is “Toxic”.
Regarding `O=C(CSc1nc2ccccc2n1Cc1ccccc1)N/N=C/c1cc(Br)ccc1O`, the CC50 entry was “Toxic”.
Same read-out and setting: the entry for `O=C(/C=C/c1ccco1)NC(=S)Nc1ccccc1O` is “Toxic”; for `O=C(N/N=C/c1cc(Br)ccc1O)/C(=C/C=C/c1ccccc1)NC(=O)c1ccccc1` it is “Toxic”; for `O=C(/C=C(\O)c1ccc(Cl)cc1)C(=O)/N=N/c1c(O)[nH]c2ccc(Br)cc12` it is “Toxic”.
`O=C(/N=N/c1c(O)[nH]c2ccc(F)cc12)/C(=C/C=C/c1ccccc1)NC(=O)c1ccccc1`: the CC50 entry is “Toxic”.
On to `Cc1[nH]n(-c2ccccc2)c(=O)c1C(c1ccc(O)c(O)c1)c1c(C)n(C)n(-c2ccccc2)c1=O` (configuration not stated), for which the CC50 result was “Toxic”.
Regarding `COc1ccc(CCNC(=O)CC(=O)N/N=C/c2ccco2)cc1OC`, the CC50 result is “Toxic”.
On the same count and under the same terms, the result for `O=C(CSc1nc(O)cc(CSc2ccc(Cl)cc2)n1)Nc1ccc(Cl)cc1Cl` reads “Toxic”; that for `O=C(Cc1ccccc1)Nc1cc(C(=O)O)c(NC(=O)Cc2ccccc2)cc1C(=O)O`, more than 400 µM.

The test system of another experiment is Human immunodeficiency virus 1. As to the kind of experiment: Antiviral activity in human T cell line CEM-SS infected with HIV1. Type of experiment: functional, organism-based. The note with it: Human immunodeficiency virus 1, T-cell; read-out: EC50. The procedure, abridged:
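CEM-SS cells at 5×10^3/well were infected with HIV-1 RF (MOI 0.3), and serial compound dilutions were added immediately. Cells were kept at 37 °C with 5% CO2 for 6 days. Viability was read by XTT (0.2 mg/mL, 4 h) absorbance at 450 nm.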
In general, EC50 refers to the concentration that produces a half-maximal response. Turning to `O=C(Cc1ccccc1)Nc1cc(C(=O)O)c(NC(=O)Cc2ccccc2)cc1C(=O)O`, the half-maximal effective concentration (EC50) turned out to be 104 µM.

Still in this experiment, the particulars now being: t cell line.
Take `COc1ccc2oc(=O)c(-c3csc(N/N=C/c4ccccc4O)n3)cc2c1`: the EC50 result is given as “Not Active”.
Consider `O=C(Nc1ccc(O)c(-c2nc3cc(Cl)ccc3o2)c1)c1cccnc1`, for which the EC50 entry is listed as “Not Active”.
Still for that read-out and setting: the entry for `CC(C)Cn1c(=O)c(C(=O)Nc2ccccc2S(N)(=O)=O)c(O)c2ccccc21` is “Not Active”.

The next experiment addresses T1, Human immunodeficiency virus type 1 integrase (Human immunodeficiency virus 1, UniProt Q7ZJM1). Briefly: Inhibition of 3'-processing catalytic activity HIV1 integrase.
Conditions: not given
The essentials: (§1)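 Wild-type HIV-1 IN (200 nM final) preincubated with inhibitor for 30 min at 30 °C. Buffer: 25 mM MOPS pH 7.2, 7.5 mM MnCl2, 50 mM NaCl, 10% DMSO, BSA and reducing agents. Reactions were quenched with formamide dye. IC50 was taken from log concentration versus percent inhibition.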
One may read the IC50 as the concentration that gives 50% inhibition. Take `COc1cc(/C=N/NC2=NC(=O)C(CC(=O)Nc3ccc(Cl)c(Cl)c3)S2)ccc1O` (configuration not stated): 89 µM corresponded to half-maximal inhibition (IC50). That is a double-digit micromolar value.
As for `O=C(O)c1cc(NC(=O)c2cccc3ccccc23)c(C(=O)O)cc1NC(=O)c1cccc2ccccc12`, the half-maximal inhibitory concentration (IC50) came out at 28 µM.
The same measure, in the same setting: the result for `O=C(CSc1nc(CSc2ccc(Cl)cc2)cc(=O)[nH]1)Nc1ccc(Cl)cc1Cl` reads 34 µM; that for `O=C(CSc1nc2ccccc2n1Cc1ccccc1)N/N=C/c1cc(Br)ccc1O`, 60 µM; that for `O=C(/C=C/c1ccco1)NC(=S)Nc1ccccc1O`, 57 µM.
The compound `CC(=O)c1cc(C(=O)CC(=O)Nc2ccc([N+](=O)[O-])cc2)sc1Nc1ccccc1` gave an IC50 of 80 µM. The IC50 values of the last two compounds are within 1.5-fold of each other.
`COc1ccc2oc(=O)c(-c3csc(N/N=C/c4ccccc4O)n3)cc2c1` yielded an IC50 of 30 µM.
`CCOC(=O)CCc1cc(C(=O)OCC)c(CCC(=O)OCC)cc1C(=O)OCC` gave a half-inhibitory concentration (IC50) of more than 100 µM.
The compound `O=C(/C=C/c1ccc(-c2ccccc2[N+](=O)[O-])o1)Nc1ccc(O)c(-c2nc3ccccc3o2)c1` showed an IC50 of 23 µM.
On to `O=C(N/N=C/c1cc(Br)ccc1O)/C(=C/C=C/c1ccccc1)NC(=O)c1ccccc1`, for which the IC50 came out at 90 µM.
As to `COC(=O)c1ccc(C(=O)OC)c(NC(=O)c2ccc(C)c([N+](=O)[O-])c2)c1`, the IC50 was 92 µM.
For `CCOC(=O)c1c(-c2ccccc2)csc1NC(NC(=O)c1ccco1)C(=O)c1ccc(C)cc1` (configuration not stated), the IC50 was more than 100 µM.
On the same count and under the same terms, the figure for `Oc1ccccc1/C=N/CC(O)C/N=C/c1ccccc1O` is 97 µM; for `CC(=O)c1cc(C(=O)CC(=O)Nc2ccccc2)sc1Nc1ccccc1` it is more than 100 µM.
`Cc1ccc(S(=O)(=O)Nc2ccccc2/N=C/c2sc3ccccc3c2O)cc1` showed an IC50 of 88 µM.
`O=C(/C=C(\O)c1ccc(Cl)cc1)C(=O)/N=N/c1c(O)[nH]c2ccc(Br)cc12` came in with an IC50 of 42 µM.
Still for that read-out and setting: the figure for `COc1ccc(N(CC(=O)N/N=C/c2c(O)ccc3ccccc23)S(C)(=O)=O)cc1Cl` is 95 µM; for `COc1ccc(C(=O)Nc2ccc(O)c(-c3nc4ccccc4o3)c2)cc1[N+](=O)[O-]` it is 6 µM; for `O=C(/C=C/c1ccc(Cl)cc1)Nc1ccc(NC(=O)c2ccco2)cc1` it is 90 µM.
`O=C(Nc1ccc(O)c(-c2nc3cc(Cl)ccc3o2)c1)c1cccnc1` showed an IC50 of 61 µM. The IC50 values of the last two compounds are within 1.5-fold of each other.
`O=C(/N=N/c1c(O)[nH]c2ccc(F)cc12)/C(=C/C=C/c1ccccc1)NC(=O)c1ccccc1` displayed an IC50 of 60 µM.
Compound `Cc1ccc(C(=O)C2=C(O)C(=O)N(CCCc3c[nH]cn3)C2c2ccc(Cl)cc2)cc1` (configuration not stated) yielded a 50% inhibitory concentration (IC50) of 93 µM.
With `Cc1[nH]n(-c2ccccc2)c(=O)c1C(c1ccc(O)c(O)c1)c1c(C)n(C)n(-c2ccccc2)c1=O` (configuration not stated), the IC50 amounted to 89 µM.
As to `Cc1ccc(C(=O)N/C(=C/c2ccc(-c3ccc(Cl)cc3Cl)o2)C(=O)NCCCO)cc1`, the IC50 is more than 1000 µM.
`COc1ccc(CCNC(=O)CC(=O)N/N=C/c2ccco2)cc1OC` showed a half-inhibitory concentration (IC50) of more than 100 µM.
In the case of `O=C(Nc1ccc(O)c(-c2nc3ccccc3o2)c1)c1cccc2ccccc12`, the IC50 came to 14 µM.
Turning to `O=C(c1ccccc1)c1cc(Br)ccc1NC(=O)c1nc[nH]c1C(=O)O`, the IC50 stood at 16 µM. The IC50 values of the last two compounds are within 1.5-fold of each other.
On the same count and under the same terms, the figure for `O=C(O)C(Cc1c[nH]c2ccccc12)NS(=O)(=O)c1ccccc1[N+](=O)[O-]` (configuration not stated) is 88 µM; for `CC(C)Cn1c(=O)c(C(=O)Nc2ccccc2S(N)(=O)=O)c(O)c2ccccc21` it is 40 µM.
Turning to `CC(=O)c1cc(C(=O)CC(=O)Nc2cccc([N+](=O)[O-])c2)sc1Nc1ccccc1`, inhibition was half-maximal at 97 µM (IC50).
The compound `O=C(CC1Sc2ccccc2NC1=O)Nc1cccc(C(=O)O)c1` (configuration not stated) displayed an IC50 of 79 µM.
Same read-out and setting: the figure for `CCSc1nnc(N2C(=O)c3ccc(C(=O)c4ccc(C(=O)O)cc4)cc3C2=O)s1` is 98 µM; for `O=C(N/N=C/c1ccc(/C=N/NC(=O)c2cc(O)cc(O)c2)cc1)c1cc(O)cc(O)c1` it is 76 µM; for `O=C(Cc1ccccc1)Nc1cc(C(=O)O)c(NC(=O)Cc2ccccc2)cc1C(=O)O` it is 9 µM.

The next experiment deals with T1, Human immunodeficiency virus type 1 integrase. As to the kind of experiment: Inhibition of strand transfer catalytic activity HIV1 integrase.
Conditions: not given
The essentials:
as §1
`COc1cc(/C=N/NC2=NC(=O)C(CC(=O)Nc3ccc(Cl)c(Cl)c3)S2)ccc1O` (configuration not stated) registered an IC50 of 38 µM.
Consider `O=C(O)c1cc(NC(=O)c2cccc3ccccc23)c(C(=O)O)cc1NC(=O)c1cccc2ccccc12`, for which half-maximal inhibition (IC50) required 21 µM. This IC50 lies about 1.8-fold lower than the previous one.
With `O=C(CSc1nc(CSc2ccc(Cl)cc2)cc(=O)[nH]1)Nc1ccc(Cl)cc1Cl`, the half-maximal inhibitory concentration (IC50) came out at 24 µM.
Compound `O=C(CSc1nc2ccccc2n1Cc1ccccc1)N/N=C/c1cc(Br)ccc1O` returned an IC50 of 51 µM.
On the same count and under the same terms, the figure for `O=C(/C=C/c1ccco1)NC(=S)Nc1ccccc1O` is 28 µM; for `CC(=O)c1cc(C(=O)CC(=O)Nc2ccc([N+](=O)[O-])cc2)sc1Nc1ccccc1` it is 28 µM.
On the same count and under the same terms, the result for `COc1ccc2oc(=O)c(-c3csc(N/N=C/c4ccccc4O)n3)cc2c1` reads 10 µM; that for `CCOC(=O)CCc1cc(C(=O)OCC)c(CCC(=O)OCC)cc1C(=O)OCC`, 94 µM; that for `O=C(/C=C/c1ccc(-c2ccccc2[N+](=O)[O-])o1)Nc1ccc(O)c(-c2nc3ccccc3o2)c1`, 63 µM.
`O=C(N/N=C/c1cc(Br)ccc1O)/C(=C/C=C/c1ccccc1)NC(=O)c1ccccc1` came in with an IC50 of 23 µM.
In the case of `COC(=O)c1ccc(C(=O)OC)c(NC(=O)c2ccc(C)c([N+](=O)[O-])c2)c1`, the IC50 was more than 100 µM.
Turning to `CCOC(=O)c1c(-c2ccccc2)csc1NC(NC(=O)c1ccco1)C(=O)c1ccc(C)cc1` (configuration not stated), the IC50 is 79 µM.
Turning to `Oc1ccccc1/C=N/CC(O)C/N=C/c1ccccc1O`, it took 61 µM to reach half-maximal inhibition (IC50).
`CC(=O)c1cc(C(=O)CC(=O)Nc2ccccc2)sc1Nc1ccccc1`: the IC50 was more than 100 µM.
Turning to `Cc1ccc(S(=O)(=O)Nc2ccccc2/N=C/c2sc3ccccc3c2O)cc1`, the IC50 worked out at 68 µM.
As for `O=C(/C=C(\O)c1ccc(Cl)cc1)C(=O)/N=N/c1c(O)[nH]c2ccc(Br)cc12`, the IC50 was 28 µM.
`COc1ccc(N(CC(=O)N/N=C/c2c(O)ccc3ccccc23)S(C)(=O)=O)cc1Cl`: the IC50 came out at 59 µM.
Still for that read-out and setting: the figure for `COc1ccc(C(=O)Nc2ccc(O)c(-c3nc4ccccc4o3)c2)cc1[N+](=O)[O-]` is 7 µM.
In the case of `O=C(/C=C/c1ccc(Cl)cc1)Nc1ccc(NC(=O)c2ccco2)cc1`, the IC50 was 91 µM.
Consider `O=C(Nc1ccc(O)c(-c2nc3cc(Cl)ccc3o2)c1)c1cccnc1`, for which the IC50 worked out at 10 µM. This IC50 is about 9.1-fold lower than that of the compound before.
`O=C(/N=N/c1c(O)[nH]c2ccc(F)cc12)/C(=C/C=C/c1ccccc1)NC(=O)c1ccccc1`: the IC50 is 38 µM. This IC50 lies about 3.8-fold higher than the previous one.
As to `Cc1ccc(C(=O)C2=C(O)C(=O)N(CCCc3c[nH]cn3)C2c2ccc(Cl)cc2)cc1` (configuration not stated), the IC50 is 67 µM.
`Cc1[nH]n(-c2ccccc2)c(=O)c1C(c1ccc(O)c(O)c1)c1c(C)n(C)n(-c2ccccc2)c1=O` (configuration not stated) yielded an IC50 of 31 µM.
The compound `Cc1ccc(C(=O)N/C(=C/c2ccc(-c3ccc(Cl)cc3Cl)o2)C(=O)NCCCO)cc1` registered an IC50 of 85 µM.
Still for that read-out and setting: the figure for `COc1ccc(CCNC(=O)CC(=O)N/N=C/c2ccco2)cc1OC` is 90 µM; for `O=C(Nc1ccc(O)c(-c2nc3ccccc3o2)c1)c1cccc2ccccc12` it is 6 µM; for `O=C(c1ccccc1)c1cc(Br)ccc1NC(=O)c1nc[nH]c1C(=O)O` it is 17 µM.
The compound `O=C(O)C(Cc1c[nH]c2ccccc12)NS(=O)(=O)c1ccccc1[N+](=O)[O-]` (configuration not stated) yielded an IC50 of 56 µM.
Take `CC(C)Cn1c(=O)c(C(=O)Nc2ccccc2S(N)(=O)=O)c(O)c2ccccc21`: inhibition was half-maximal at 16 µM (IC50).
Compound `CC(=O)c1cc(C(=O)CC(=O)Nc2cccc([N+](=O)[O-])c2)sc1Nc1ccccc1` came in with an IC50 of 29 µM.
As for `O=C(CC1Sc2ccccc2NC1=O)Nc1cccc(C(=O)O)c1` (configuration not stated), inhibition was half-maximal at 71 µM (IC50).
`CCSc1nnc(N2C(=O)c3ccc(C(=O)c4ccc(C(=O)O)cc4)cc3C2=O)s1` showed an IC50 of 65 µM.
As for `O=C(N/N=C/c1ccc(/C=N/NC(=O)c2cc(O)cc(O)c2)cc1)c1cc(O)cc(O)c1`, the IC50 was found to be 56 µM.
`O=C(Cc1ccccc1)Nc1cc(C(=O)O)c(NC(=O)Cc2ccccc2)cc1C(=O)O` registered an IC50 of 7 µM.

The values above are taken from ChEMBL document CHEMBL1141221, “Diketo acid pharmacophore. 2. Discovery of structurally diverse inhibitors of HIV-1 integrase” (J Med Chem, 2005).
